Bioassay records as filed in PubChem.
This is a sample that favours compounds with a hit; in the whole collection about 1.4% have one here.
hK5 inh = inhibitors of human kallikrein 5; AID 873; recombinant hK5, fluorogenic AMC substrate cleavage; Q9Y337; inhibition, % at 5 µM; 0.59% of 210,000 active;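 active = inhibition of 40% or more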
Furin inh = inhibitors of human furin; P09958; purified furin, fluorogenic substrate cleavage; inhibition, % at 20 µM or 30 µM; 0.061% of 220,000 active; AID 463115; in the data active = inhibition above about 25%
Target sequence (P09958 108-714 limits assumed): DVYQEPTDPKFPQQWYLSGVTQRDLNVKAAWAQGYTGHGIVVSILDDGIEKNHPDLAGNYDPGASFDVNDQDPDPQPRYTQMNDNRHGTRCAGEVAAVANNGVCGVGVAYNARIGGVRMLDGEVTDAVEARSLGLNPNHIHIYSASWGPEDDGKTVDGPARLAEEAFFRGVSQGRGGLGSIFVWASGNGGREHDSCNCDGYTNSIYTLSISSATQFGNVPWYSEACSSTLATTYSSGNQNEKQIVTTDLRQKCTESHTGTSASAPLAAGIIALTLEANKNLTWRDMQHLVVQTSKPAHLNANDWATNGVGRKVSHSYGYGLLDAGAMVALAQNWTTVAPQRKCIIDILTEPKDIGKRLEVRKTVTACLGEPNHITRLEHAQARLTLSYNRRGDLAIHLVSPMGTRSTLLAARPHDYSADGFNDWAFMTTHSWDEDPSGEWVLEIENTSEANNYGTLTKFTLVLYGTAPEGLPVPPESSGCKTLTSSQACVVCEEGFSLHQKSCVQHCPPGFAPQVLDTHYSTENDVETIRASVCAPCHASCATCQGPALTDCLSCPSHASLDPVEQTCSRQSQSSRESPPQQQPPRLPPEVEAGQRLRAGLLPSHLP
FXIIa inh 1536 = factor XIIa (human) inhibition; P00748; purified FXIIa, Boc-QGR-AMC fluorogenic substrate, 2 h; inhibition, % at 5 µM; 0.3% of 220,000 active; in the data active = inhibition above about 40%
FXIa inh 1536 = factor XIa (human) inhibition. P03951. purified FXIa, Boc-Glu-Ala-Arg-AMC fluorogenic substrate. inhibition, % at 5 µM. 0.14% of 220,000 active. AID 798;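 active = inhibition of at least 40%; inactive = inhibition below 40%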;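 note: fluorescence of freed AMC excited at 355 nm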
Thrombin inh = thrombin (human) inhibition | 0.26% of 220,000 active | P00734 | alpha-thrombin, Boc-VPR-AMC fluorogenic substrate cleavage | AID 1046 | inhibition, % at 5 µM;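 active = inhibition at or above 40%; inactive = inhibition below 40%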
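signal = AMC fluorescence, 355/460 nm | material = human alpha-thrombin enzyme | control set = enzyme without compound as high, wells lacking enzyme as low | times = reaction at room temperature | read-out basis = percent inhibition scaled between no-compound controls and no-enzyme blanks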
m-calpain inh = blocks pig calpain II enzyme activity; AID 1236; inhibition, % at 16 µM; 0.37% of 220,000 active; purified calpain II, fluorogenic peptide substrate, 30 min;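 active = inhibition above about 50%, limit read from the data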
A number is an active result; - = inactive; . = not tested or not shown.

SMILES	hK5 inh	Furin inh	FXIIa inh 1536	FXIa inh 1536	Thrombin inh	m-calpain inh
O=C(C[n+]1cc(-c2ccccc2)n2c1CCC2)Nc1nc(-c2ccccc2)cs1	42	-	41	-	-	-
CC(C)(C)OC(=O)N[C@@H](Cc1ccccc1)c1nnc(S(=O)(=O)Cc2ccccc2)o1	-	-	-	-	-	-
COCCNC(=O)c1ccc(NS(=O)(=O)c2cc(C)ccc2C)cc1	41.7	-	-	-	-	-
COc1ccccc1NS(=O)(=O)c1cc(NC(=O)C(C)C)ccc1N1CCCCC1	-	-	-	-	-	-
CCN1CCN(c2cc(C(C)(C)C)nc3c(-c4ccccc4)c(C)nn23)CC1	47	-	-	-	-	-
Cc1c(NS(=O)(=O)c2ccc(C(=O)NCc3ccccc3)cc2)c(=O)n(-c2ccccc2)n1C	-	-	-	-	-	-
CC1(C)C2CC=C(/C=N/NC(=O)c3ccccc3O)C1C2 (stereo unspecified)	-	-	-	-	-	-
Cc1cccc(C)c1NC(=O)COC(=O)Cc1ccsc1	-	-	-	-	-	-
Cc1cccc(N2CCN(C3=NC(=O)C(=C4CCCCC4)S3)CC2)c1	120	-	-	-	-	-
NC(=O)COc1ccc(=O)n(-c2ccccc2)n1	-	-	-	-	-	-
COc1ccc(CSc2nc(C)cc(C)c2S(C)(=O)=O)cc1	-	-	-	41.1	-	-
COc1ccc(OC)c(NC(=O)CN(c2ccc(OC)c(Cl)c2)S(C)(=O)=O)c1	-	-	-	-	-	-
CC(CC(=O)NC1CCCC1)c1ccccc1 (stereo unspecified)	60	-	-	-	-	-
CCC(=O)N1CCc2cc(S(=O)(=O)CCC(=O)Nc3c(C)n(C)n(-c4ccccc4)c3=O)ccc21	.	-	.	.	.	.
CSc1n[nH]c(NCc2ccc(Cl)cc2)n1	-	-	-	-	-	-
Cn1nc(C(C)(C)C)cc1NC(=O)Nc1ccc(F)cc1F	-	-	-	-	-	-
CCOc1ccccc1N1CCN(C2=C(NS(=O)(=O)c3cccs3)C(=O)c3ccccc3C2=O)CC1	-	-	-	-	-	-
O=C1c2[nH]nc(-c3ccccc3O)c2C(c2ccccc2F)N1Cc1ccco1 (stereo unspecified)	40.8	-	-	-	-	-
COc1ccc(C(=O)NC(=S)N2CCCCC2)cc1	43.6	-	-	-	-	-
O=C(Oc1ccc(=O)n(-c2ccccc2)n1)c1cccc(Cl)c1	-	-	-	68.0	-	-
COc1cc(C(=O)N2CCC(O)(c3ccccc3)CC2)cc(OC)c1OC	51	-	-	-	-	-
CC(C)(C)C(=O)N1NC(=Nc2ccccc2)SC1(C)C	-	-	40	-	-	-
COc1ccc(-c2nc(SC)n(C(=O)c3ccco3)n2)cc1	-	-	-	-	80	-
CC(C)N(Cc1nc(-c2ccc(Cl)cc2)no1)C(=O)CCCN1C(=O)c2ccccc2C1=O	-	-	-	-	-	65
Cc1ccc(S(=O)(=O)N(Cc2ccccc2)c2ccccc2C(=O)Nc2ccccc2C(=O)NCc2ccco2)cc1	-	-	-	-	-	-
SMILES	hK5 inh	Furin inh	FXIIa inh 1536	FXIa inh 1536	Thrombin inh	m-calpain inh
CCNC(=S)/N=C(\N)Nc1nc(C)c2cc(C)ccc2n1	.	-	-	-	-	-
COCCNC(=O)CSc1nnc2c(Cl)cc(Cl)cn12	52	-	56	-	-	-
CCOC(=O)c1cc(-c2ccccc2)sc1NC(=O)CN1C(=O)NC(CC)(c2ccccc2)C1=O (stereo unspecified)	40	-	-	-	-	-
O=S(=O)(NCC1CCCO1)c1cnc(Cl)c(Br)c1 (stereo unspecified)	-	-	-	-	-	-
COc1ccc(-n2nnnc2SCC(=O)Nc2nnc(C)s2)cc1	-	-	-	-	-	-
CCC(=O)c1ccccc1OCCSc1nc(C)cc(=O)[nH]1	145.7	-	-	-	-	-
CCCOc1ccc2c3c(c(=O)oc2c1)CCCC3	-	-	-	-	-	-
COc1cc(C)c(S(=O)(=O)NCc2cccs2)cc1C	-	-	108	-	-	-
CCOC(=O)CNC(=O)c1cc(OC)cc(OC)c1	-	-	-	-	-	-
O=C(c1cccs1)n1nc(-c2ccccc2)nc1NCc1ccc(F)cc1	-	-	-	-	-	-
O=C(O)CSc1ncnc2c1oc1ccccc12	-	-	-	-	-	-
COc1ccc(Nc2c(-c3ccc(OC)cc3)nc3cnccn23)cc1	-	-	-	-	-	-
COc1ccc([N+](=O)[O-])cc1NC(=O)CC1SC(=Nc2cccc(C)c2C)N(/N=C/c2cccc(OC)c2OC)C1=O (stereo unspecified)	-	-	-	102.2	-	-
Cc1nc(SCc2ccc(O)c([N+](=O)[O-])c2)n[nH]1	-	31	-	-	-	-
COc1cc(OC)cc(C(=O)Nc2ccc(S(=O)(=O)Nc3ncccn3)cc2)c1	-	-	-	-	.	-
Oc1oc(-c2ccc(Br)cc2)nc1/C=N/c1ccccn1	-	-	-	-	-	-
CC(C)c1nnc(NC(=O)c2cnccn2)s1	-	-	-	-	41	-
CCOC(=O)c1ccccc1NC(=O)CN(c1ccccc1)S(=O)(=O)N(C)C	-	-	-	-	-	-
CCCSc1nnc(NC(=O)Nc2ccc(C)cc2)s1	51.8	-	-	-	-	-
CCN(CC)S(=O)(=O)c1ccc(Cl)c(C(=O)Oc2cccc(-c3cnc4ccccc4n3)c2)c1	55.6	-	-	-	-	-
O=S(=O)(Cc1ccco1)Cc1nc(-c2ccc(Cl)cc2)cs1	-	-	-	-	-	-
COc1cccc(CSc2nnc(C(F)(F)F)n2Cc2ccc(F)cc2)c1	-	-	-	-	-	-
COc1cccc(C(=O)NNC2=CC(=O)CC(C)(C)C2)c1	-	-	-	-	-	-
CNS(=O)(=O)c1cc(C(=O)O)ccc1OC	-	-	41	-	-	-
COC(C/C=C/[C@@H](O)COCc1ccccc1)OC	46.5	-	-	-	-	-
SMILES	hK5 inh	Furin inh	FXIIa inh 1536	FXIa inh 1536	Thrombin inh	m-calpain inh
N#Cc1ccc(-c2cccs2)nc1SCc1cccnc1	-	-	-	-	-	-
Cc1cc(C)c(NC(=O)C2CC(=O)N(Cc3ccccc3)C2)c(C)c1 (stereo unspecified)	-	-	-	-	-	-
CC(C)(C)N=C1C([N+](=O)[O-])=CC=C2C1=NC1(CCCCC1)N2O	-	-	-	-	-	-
COc1cc(C2SCC(=O)N2c2c(C)n(C)n(-c3ccccc3)c2=O)ccc1O (stereo unspecified)	-	-	-	42.9	-	-
CC(=C/c1ccccc1)/C=N/Nc1nc(N2CCOCC2)nc(N2CCOCC2)n1	-	-	-	-	-	-
CC(=O)Nc1ccc(C(=O)Nc2ccc3c(c2)OCO3)cc1	41	-	-	-	-	-
O=C(COC(=O)c1ccc[nH]c1=O)NCC1CCCO1 (stereo unspecified)	-	30.3	-	-	-	-
